Data reported in PubChem BioAssay.

Assay: LAP4-GFP expression modulators in yeast, confirmation, cell-based, cherry picks, flow cytometry, mother/daughter gates (AID 2271);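 also: ratio of sample to DMSO plate mean so 100% equals DMSO level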
Conditions: S. cerevisiae LAP4-GFP strain, 3 h, measured here: daughter cell gate response, at 10 µM, stronger effect = higher value, 100 means same as DMSO control
Summary of the method: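 System: GFP-fusion yeast strain; Incubation: compound exposure 3 h at 30 °C, end-over-end rotation; Measured by: GFP by flow cytometry; Read-out: median GFP fluorescence as percent of plate-mean DMSO wells; Medium: synthetic complete (SC) yeast growth medium; Compound: single test-compound dose, 10 µM final; Benchmarks: DMSO-only negative wells, rapamycin 400 ng/mL positive wells.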

Row | Structure (SMILES) | GFP response relative to DMSO [%]
1 | Cc1ccc(C(=O)OCC(=O)Nc2ccccc2Sc2ccccc2)cc1C | 99.7
2 | CCCCCCc1cc2cc(-c3nnc(-c4ccccc4OC)o3)c(=O)oc2cc1O | 105
3 | O=C(OCn1ncc(Br)c(Br)c1=O)c1ccc(F)cc1 | 183
4 | CSc1ccc(-c2cc(=O)c3ccccc3o2)cc1 | 110
5 | c1cc2c(cc1C1CCCCC1)c1c3n2CCCNC3CCC1 (centres undefined) | 102
6 | CCOC(=O)C1(CCCc2ccccc2)CCN(C(=O)c2cc(C)nn2CC)CC1 | 102
7 | Cn1cnnc1SCC(=O)Nc1nc(-c2ccc(F)cc2)cs1 | 95.9
8 | O=C1C=C(c2ccccc2)C(=O)N1Nc1ccccc1 | 96
9 | S=C(Sc1ccc(Cl)cc1)Sc1ccc(Cl)cc1 | 108
10 | O=C(O)c1ccc(N/N=C/c2c(F)cccc2Cl)cc1 | 121
11 | Cc1ccc(-c2csc(NC(=O)c3ccno3)n2)cc1 | 99.1
12 | Cc1nn(C)cc1C(C)NC(=O)c1cc(COc2ccc(F)c(F)c2)on1 (centres undefined) | 94.1
13 | CN(O)/C=c1/ccc2c(n1)C(=O)C=CC=2 | 170
14 | CCOc1ccc(S(=O)(=O)n2ccnc2C)cc1 | 97.2
15 | CCCCN(CC)S(=O)(=O)c1ccc(C(=O)Nc2nnc(-c3ccccc3Cl)o2)cc1 | 99.2
16 | Oc1c(CN2CCCCC2)cc(Br)c2cccnc12 | 181
17 | O=C(O)c1ccc(N/N=C/C(Br)=C/c2ccccc2)cc1 | 130
18 | Cc1ccc(NC(=O)COc2ccc(Br)cc2C)cc1 | 102
19 | CCCn1c(=O)c(C(=O)Nc2ccccc2C(=O)OCC)c(O)c2ccccc21 | 94.4
20 | N#C/C(C(=O)Nc1ccc(Cl)cc1)=C(/S)Nc1ccccc1 | 104

Row | Structure (SMILES) | GFP response relative to DMSO [%]
21 | CN1/C(=C\C(=O)c2cccc(S(=O)(=O)N3CCCCC3)c2)C(C)(C)c2ccccc21 | 97.6
22 | CCn1c(=O)c(C(=O)NCc2ccc(OC)cc2)c(O)c2ccccc21 | 102
23 | C/C(=N/NS(=O)(=O)c1ccccc1)c1ccc(NC(=O)C(F)(F)F)cc1 | 95
24 | CS(=O)(=O)c1nc(-c2ccccc2)cc(C(F)(F)F)n1 | 179
25 | CCOc1ccc(/C=C/C(=O)c2c(O)cc(C)oc2=O)cc1 | 113
26 | CCCc1[nH]nc2c1C(c1cccnc1)C(C#N)=C(N)O2 (centres undefined) | 97.6
27 | O=C1CC(Sc2nnc(-c3ccccc3)o2)C(=O)N1c1ccccc1 (centres undefined) | 105
28 | O=C(NNC(=O)C1CCCCC1)C(=O)NC1CCCCC1 | 97.9
29 | Cc1ccc(/C(C#N)=C\c2ccc(N3CCOCC3)o2)cc1 | 104
30 | N/C(Cc1ccc(Cl)c(Cl)c1)=N\OC(=O)c1cccs1 | 160
31 | Cn1cc([N+](=O)[O-])c(C(=O)Nc2nc(-c3ccc(Cl)cc3)cs2)n1 | 97.5
32 | CCCOc1ccc(C(=O)NNC(=S)NC(=O)c2ccccc2)cc1 | 136
33 | COc1ccc(N2C(=O)c3cccc4cccc(c34)C2=O)nn1 | 91
34 | Clc1ccc(OCCn2cnc3ccccc32)c(Cl)c1 | 123
35 | N#C/C(=C\c1ccccn1)c1nc2ccccc2s1 | 464
36 | COc1ccc(S(=O)(=O)NCC(=O)N(CC(=O)NCc2ccco2)Cc2ccc(F)cc2)cc1 | 99.1
37 | Cc1cc(OCc2ccc(C(=O)NN=C3CCCC3)cc2)ccc1Cl | 116
38 | CCCCC(=O)NNC(=S)NC(=O)c1ccc(C)cc1 | 204
39 | Cc1ccc(N2C(=O)C3C4C=CC(CNC(=S)Nc5ccc(F)cc5)(O4)C3C2=O)cc1 (centres undefined) | 103
